Scp1 inh – inhibitors of human Scp-1 phosphatase; Q9GZU7; inhibition, % at 20 µM; actives 0.88% (n = 340,000); Recombinant Scp1, phosphopeptide, malachite green phosphate absorbance;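 active = inhibition above about 50% at 20 µM, limit read from the data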;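 also: plate controls were DMSO wells with enzyme for no effect and wells lacking enzyme for full effect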
Target sequence (Q9GZU7 76-261 limits assumed): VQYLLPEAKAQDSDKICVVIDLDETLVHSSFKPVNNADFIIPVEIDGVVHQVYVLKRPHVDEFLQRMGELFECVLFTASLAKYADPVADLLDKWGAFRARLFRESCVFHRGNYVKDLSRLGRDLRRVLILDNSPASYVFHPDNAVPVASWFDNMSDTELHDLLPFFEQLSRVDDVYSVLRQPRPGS
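Material: truncated SCP-1 phosphatase (76-261aa) / Buffer or medium: 50 mM Tris acetate pH 5.5, 0.005% Tween-20, 10 mM MgCl2 / Compound dosing: one concentration, 20 µM, with 1.0% DMSO / Incubation: 45 min room-temperature reaction, 5 min colour, 30 min stabiliser / Detection: colorimetric free-phosphate detection, absorbance 630 nm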
STEP inh – STEP (human) phosphatase inhibition; P54829; recombinant STEP, OMFP fluorogenic substrate, fluorescence; inhibition, % at 20 µM; actives 0.25% (n = 360,000); AID 588621;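 active = inhibition at 20 µM, scaled per plate between control wells, above about 37%, limit read from the data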;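 also: 0% = DMSO with enzyme and substrate and 100% = substrate only without enzyme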
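System: STEP (striatal-enriched tyrosine phosphatase) enzyme, cell-free; medium: Bis-Tris pH 6.0 buffer with DTT, detergent; dosing: 20 µM, 1% DMSO; times: reaction 20 min, ambient temperature; detection: fluorescence, 480/540 nm; read-out basis: normalized % inhibition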
DNMT1 inh – DNMT1 (human) enzyme inhibition; actives 0.83% (n = 360,000); AID 588458; inhibition (reported as % activation of signal), % at 10 µM; DNMT1 molecular beacon, Hinp1I cleavage, fluorescence; in the data active = inhibition above about 50%
SUMO1 PPI mod – modulators of human SUMO1-mediated protein-protein interactions. P63165. SUMO1 binding to a labelled peptide, TR-FRET, 1 h. inhibition, % at 20 µM. actives 0.33% (n = 360,000); in the data active = inhibition above about 37%
Target sequence (P63165 whole entry, looked up): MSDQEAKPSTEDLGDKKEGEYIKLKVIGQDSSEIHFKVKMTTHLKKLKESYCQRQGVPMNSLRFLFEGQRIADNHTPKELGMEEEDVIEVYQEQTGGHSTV
LMPTP inh – blocks human LMPTP phosphatase; P24666; inhibition, % at 20 µM; actives 0.22% (n = 360,000); recombinant LMPTP-A, OMFP fluorogenic substrate, fluorescence intensity;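 active = compounds that cut the enzyme signal by at least half of the control window in the single-dose screen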;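 also: plate controls were DMSO wells with enzyme plus substrate for no effect and substrate without enzyme for full effect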
Target sequence (P24666 whole entry, looked up): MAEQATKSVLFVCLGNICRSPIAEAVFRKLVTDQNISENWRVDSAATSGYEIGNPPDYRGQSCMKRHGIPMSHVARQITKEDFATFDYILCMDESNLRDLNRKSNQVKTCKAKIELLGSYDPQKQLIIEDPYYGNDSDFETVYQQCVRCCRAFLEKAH
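Test system: LMPTP-A phosphatase enzyme; input: 0.625 nM LMPTP-A final; reagent: OMFP substrate, 400 µM final; compound dosing: 20 µM single dose, 3% DMSO; incubation: 50 min dark incubation at room temperature; measured by: endpoint fluorescence intensity from OMFP dephosphorylation; measure: % inhibition relative to no-enzyme and uninhibited control wells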
Rpn11 inh – inhibitors of human proteasome Rpn11 | inhibition, % at 20 µM | actives 0.59% (n = 360,000) | AID 588493 | human 26S proteasome, Ub4-pepOG fluorescence polarization; 20S core pre-blocked with epoxomicin;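 active = inhibition at 20 µM, scaled to each plate's controls, above about 33%, limit read from the data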
* marks the source's active call; other numbers are inactive results; i = inactive; / = no result shown; + = active, no number. A selection: hits, their analogues and other compounds. The true share with any hit is near 2.3%.

SMILES	Scp1 inh	STEP inh	DNMT1 inh	SUMO1 PPI mod	LMPTP inh	Rpn11 inh
Cc1ccc(S(=O)(=O)N2CCN(C(=O)COC(=O)CNC(=O)c3ccccc3F)CC2)c(C)c1	-3	2	-2	1	-1	0
Cc1ccc(-c2n[nH]c(=S)n2/N=C/C=C/c2ccccc2[N+](=O)[O-])cc1	-5	6	-2	-17	22	1
CC(=O)N1c2ccc(S(=O)(=O)N3CCCC3)cc2CC1C(=O)NCc1ccccc1F (configuration not stated)	3	2	-1	-3	-1	-2
O=c1[nH]c2cc(Cl)ccc2n1-c1ccccc1	-13	-7	1	40*	2	-1
CCCN1CCC(NC(=O)C2CC=CCC2C(=O)O)CC1 (configuration not stated)	-8	-2	5	6	-3	4
O=C(Nc1ccc(F)cc1)c1ccc(NC(=O)C2CCCO2)cc1 (configuration not stated)	0	1	2	4	-1	0
CN(C)c1ccc(C(=O)c2ccc(O)cc2O)cc1	-14	0	-5	-5	1	-1
COc1ccc(CCN2C(=O)c3ccccc3C2c2nnnn2C(C)C)cc1OC (configuration not stated)	/	/	/	-3	-1	/
CCNc1ccc(C(=O)NN=C2CCCC2)cc1[N+](=O)[O-]	-9	2	-7	-22	2	-1
CCN1/C(=C/C=C/c2oc3ccc(-c4ccccc4)cc3[n+]2CC)Oc2ccc(-c3ccccc3)cc21	18	i	149*	57*	14	-64
CC(=O)c1sc(Nc2nc3cc4c(cc3s2)OCO4)nc1C	-3	2	-3	40*	4	8
OC[C@@H](O)[C@H](O)C(/C=N/Nc1ccccc1)=N\Nc1ccccc1	-3	-2	-2	-9	0	1
Cc1c(C)c2ccc(OCC(=O)Nc3ccccn3)cc2oc1=O	6	0	-1	55*	0	-2
CN(C)c1ccc(C=c2c3ccccc3n3c2c2ccccc2[n+]3C)cc1	-8	37	29	119*	78*	-24
NC(=O)c1cc[n+](CC2=C(C(=O)O)N3C(=O)[C@@H](NC(=O)C(c4ccccc4)S(=O)(=O)[O-])[C@H]3SC2)cc1 (some centres not stated)	85*	97*	98*	82*	15	38
C#CC(=O)CC1(CN(Cc2ccccc2)C(=O)OC(C)(C)C)CCCCC1	-4	-1	54*	4	0	40*
CC1(C)Cc2c(C#N)c(N3CCN(C(=O)c4ccco4)CC3)nc(-c3ccco3)c2CS1	56*	-8	4	4	0	-6
Cc1cc2c(NC(=O)Nc3ccc(F)cc3)cccc2nn1	2	-3	-5	-23	-2	1
CC(C)OC(=O)/C(C#N)=C/c1ccc(-c2ccc(SC(F)F)cc2)o1	-10	-2	4	-2	2	57*
Cc1ccc(S(=O)(=O)NC(=O)Cn2nnc(-c3ccccc3)c2COc2ccc3ccccc3c2)cc1	/	0	5	6	0	10
CCN(CC)C(=O)c1cccc(-c2csc(C(O)c3cccc(Cl)c3)n2)c1 (configuration not stated)	/	1	-3	-7	2	-2
COC(=O)c1ccccc1-c1c2ccc(=N)cc-2oc2cc(N)ccc12	5	i	+	i	i	-246
CC(=O)Nc1ccc(-c2nc3cc(Cl)ccc3o2)cc1	62*	4	-6	13	19	17
Fc1ccccc1COc1ccc(Br)cc1CNCC1CCCO1 (configuration not stated)	1	-4	6	3	1	-7
Cc1cccc(-c2nc(NCCCN3CCOCC3)c3ccccc3n2)c1	-9	4	-16	3	67*	37
SMILES	Scp1 inh	STEP inh	DNMT1 inh	SUMO1 PPI mod	LMPTP inh	Rpn11 inh
Cc1ccc(Cl)cc1S(=O)(=O)N1CCC(C(=O)NC2CCN(Cc3ccccc3)CC2)CC1	-9	1	-1	2	0	2
O=c1cc[nH]c2c(Cl)cccc12	-1	0	2	3	-1	-5
CCn1cc(C(=O)O)c(=O)c2cnc(N3CCN(C(=S)NC(=O)c4ccc(OC)cc4)CC3)nc21	-5	10	3	7	65*	-1
CC1CCN(C(=O)CSc2nnc(-c3ccccc3F)o2)CC1	-4	2	0	54*	-1	-2
Cc1cccc(C)c1OCC(=O)Nc1cccc(-c2nnc(-c3ccccc3)o2)c1	-8	3	-5	3	1	1
COC(=O)Oc1nsnc1N1CCOCC1	70*	34	2	2	1	6
COc1cccc2c1C(=O)c1c(O)c3c(c(O)c1C2=O)C[C@@](O)(C(=O)CO)C[C@@H]3O[C@H]1C[C@H](N)[C@@H](O)[C@H](C)O1	-14	-4	-176	97*	14	-60
O=C(NC1(O)C(=O)c2ccccc2C1=O)c1ccc(C(F)(F)F)cc1	3	2	61*	7	4	8
C#CCN1C(=O)S/C(=C\c2ccc(-c3ccc(C(=O)O)cc3C)o2)C1=O	62*	0	79*	19	22	8
c1ccc(-c2nc(NC3CCCC3)c3ccccc3n2)cc1	-1	-4	1	1	62*	9
CCOC(=O)c1c(C)oc2cc(Br)c(O)c(Br)c12	-8	-1	-1	45*	-1	6
COc1ccc2nc(C)cc(SCC(=O)N/N=C/c3ccc(O)c(O)c3)c2c1	-3	2	10	12	57*	4
COc1ccc(CNc2cccnc2Cl)cc1	/	/	/	0	-1	/
COc1ccc(C=C2NC(=S)NC2=O)cc1	-10	0	-3	-39	-5	-4
Cc1ccc(C2C(C#N)=C(N)OC3=C2C(=O)CCC3)s1 (configuration not stated)	-6	1	1	1	2	2
COCc1nnc(NS(=O)(=O)c2ccc(OC)cc2)s1	-1	-3	5	5	-2	0
CC(=O)Nc1ccc(NC(=O)CSc2ccc(-c3ccc(-n4ccnc4)cc3)nn2)cc1	-1	2	-3	42*	8	5
COc1ccc(-c2csc(N3CCN(c4cc5c(cc4Cl)nc(-c4ccncc4)n5CCOCCO)CC3)n2)cc1	1	12	-9	-1	2	11

Compound activity: PubChem BioAssay, Sanford-Burnham Center for Chemical Genomics
